# Assay outcomes as filed in PubChem BioAssay.
# T cruzi repl – T. cruzi replication inhibition. T. cruzi beta-gal in NIH3T3, luminescence, 90 h. inhibition, % (test concentration not listed). 300,000 tested, 1.4% active;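 active = mean inhibition across valid replicates above about 55%, limit read from the data; inconclusive = mean below that limit but half or more replicates reach it; inactive = mean below it, under half of replicates reach it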;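 also: signal also drops with host cell toxicity which is not excluded here; higher percent means less beta-gal luminescence so fewer parasites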
#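 System: NIH/3T3 fibroblasts plus reporter T. cruzi. Medium: DMEM plus 2% FBS. Probe or stimulus: 5000 reporter trypomastigotes per well. Compound: single 50 nL compound addition per well in DMSO. Incubation: co-culture of at least 90 h after 3 h attachment. Detection: GalScreen β-gal luminescence, detergent lysis, 60 min. Evaluation: parasite load inhibition, %.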
# JMJD2C inh – inhibitors of human GASC-1 (JMJD2C) demethylase; GST-JMJD2C(1-420) H3K9me3 demethylation, DELFIA europium; inhibition, % at 2.35 µM; 330,000 tested, 0.069% active; AID 2099;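 active = more than half of a compound's replicate wells show inhibition beyond 50%, single wells judged on their own value; inconclusive = some, but no more than half, of replicates pass 50% inhibition; inactive = no replicate passes 50% inhibition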;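 also: signal counts dimethyl H3K9 product captured on neutravidin plate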
# Target sequence (Q9H3R0 1-420 limits assumed): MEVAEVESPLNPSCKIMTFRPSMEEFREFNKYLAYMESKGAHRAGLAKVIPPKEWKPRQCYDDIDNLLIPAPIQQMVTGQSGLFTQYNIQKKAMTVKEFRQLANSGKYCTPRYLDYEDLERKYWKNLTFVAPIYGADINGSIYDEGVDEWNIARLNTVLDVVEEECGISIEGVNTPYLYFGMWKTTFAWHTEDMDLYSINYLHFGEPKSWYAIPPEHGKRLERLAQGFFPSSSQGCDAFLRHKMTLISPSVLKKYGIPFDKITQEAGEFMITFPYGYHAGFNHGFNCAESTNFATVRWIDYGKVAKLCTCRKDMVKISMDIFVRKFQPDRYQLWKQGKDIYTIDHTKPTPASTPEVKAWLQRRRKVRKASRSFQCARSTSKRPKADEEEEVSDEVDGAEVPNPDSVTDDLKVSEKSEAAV
# p-CIP stab down – compounds decreasing mouse p/CIP protein stability | 290,000 tested, 0.01% active | decrease of EGFP signal, % at 10 µM | F442A p/CIP-EGFP cells, EGFP fluorescence, 16 h;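 active = EGFP signal decrease of at least 30% at 10 µM or well 3 SD below plate mean, unless failing retest; inactive = the rest, including hits failing retest or dose response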
# PP5 primary – blocks human protein phosphatase 5 activity. purified PP5c, OMFP substrate fluorescence. P53041. 320,000 tested, 0.18% active. inhibition, % at 6.7 µM. AID 1987;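 active = inhibition above the campaign's mean inhibition across all tested compounds plus 3 SD, cut at about 9.5% in these data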
# H9c2 protect – modulators protecting cardiomyocytes from myocardial damage; protection from H2O2 cell death, % at 20 µM; H9c2 cardiomyocytes, H2O2 injury protection, ATPLite, 2 h; 360,000 tested, 0.63% active;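 active = compounds giving at least 50% protection of heart cells from peroxide-induced death in the single-dose screen, raw or plate-pattern-corrected value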
# CTSL1 counter – blocks F. hepatica cathepsin L1 in PFM18AAP counter-screen | recombinant F. hepatica cathepsin L1, Z-Leu-Arg-MCA fluorescence | 300,000 tested, 0.49% active | AID 1906 | inhibition, % at 5.96 µM;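 active = inhibition above the mean of all tested compounds plus 3 SD, set per screening campaign, cut at about 17% in these data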
# A number is an active result; n = inactive; u = inconclusive; x = no result given. Only some compounds are listed: those with a hit (about 2.4% of all), similar ones and a draw of the others.
SMILES,T cruzi repl,JMJD2C inh,p-CIP stab down,PP5 primary,H9c2 protect,CTSL1 counter
CN(C)CCCNc1ccc(-c2nn(C)c(=O)c3ccccc23)cc1[N+](=O)[O-],68,n,n,n,n,n
Cc1nc(C(F)(F)F)ccc1C(=O)Nc1ccccc1N1CCOCC1,n,n,n,n,n,n
Cc1ccc(S(=O)(=O)Nc2ccc(O)c(Sc3ncn[nH]3)c2)cc1,n,n,n,n,n,n
Oc1ccc(N=Nc2ccc3c(c2)OCCO3)c2ncccc12,68,n,n,n,n,n
COc1ccc(S(=O)(=O)N2CCCCC2c2cc(C(=O)Nc3ccc(OC)cc3C)no2)cc1 (configuration not stated),x,x,x,x,n,x
Cc1ccc2oc(=O)c3cc(C(=O)NCCCN4C(C)CCCC4C)sc3c2c1 (configuration not stated),n,n,n,n,n,17.1
Cn1nc([N+](=O)[O-])nc1Sc1nnc(-c2ccccc2)o1,69,n,n,n,n,63
O=C1CC(NS(=O)(=O)c2ccc3ccccc3c2)CN1c1ccccc1 (configuration not stated),n,n,x,n,n,n
Cc1ccc(Nc2c(-c3ccccn3)nc3cc(C)ccn23)cc1,76,n,n,n,n,n
CCCCc1c(CCC)c(=N)c2ccccc2n1C,59.8,n,n,n,n,n
CCOc1cc(-c2nccc3cc(OC)c(OC)cc23)cc(OCC)c1OCC,n,n,n,n,n,n
CN(C)CCN(C(=O)c1ccc2ccccc2c1)c1nc2ccc(F)cc2s1,n,n,n,n,n,n
CCOC(=O)C(C(=O)OCC)c1cc(Br)c2noc3c2c1C(=O)c1ccccc1-3,65,n,n,n,n,n
Cc1nn(-c2cc(N3CCCCCC3)ccc2[N+](=O)[O-])c(=O)c2ccccc12,n,n,n,n,n,n
CCN(CC)S(=O)(=O)c1ccc2oc(C(=O)N3CCCCCC3)c(C)c2c1,n,n,38,n,n,n
O=C(COc1ccc(Cl)cc1)NCCCNC(=O)c1cccnc1,n,n,n,n,n,16.8
COc1ccc(CCn2c(-c3cc([N+](=O)[O-])cc([N+](=O)[O-])c3)nc3nc4ccccc4nc32)cc1OC,62.1,n,n,n,n,n
O=C(Nc1ccc2nc(N3CCOCC3)sc2c1)c1ccccc1,x,n,x,n,n,x
CCCc1nn2c(=O)cc(CSCC(=O)Nc3cccc(OC)c3)nc2s1,n,n,n,n,n,n
Cc1ccc(NC(=O)/C=C/C(=O)O)c([N+](=O)[O-])c1,n,n,n,n,n,n
COC(=O)Cn1c(=NC(=O)c2cc(-c3cccs3)nc3ccccc23)sc2cc(S(N)(=O)=O)ccc21,n,n,n,n,66.1,n
O=C(Nc1ccccc1C(=O)N1CCCCC1)c1cccs1,n,n,n,n,n,n
CC(C)CCNC(=O)c1nn(Cc2ccccc2)c(=O)c2ccccc12,n,n,n,n,n,n
COC(=O)C(CCC(C(=O)OC)N1C(=O)c2ccccc2C1=O)N1C(=O)c2ccccc2C1=O (configuration not stated),x,x,x,x,n,x
S=C(NCCNCc1ccccc1)NC1CCCCC1,n,n,n,n,x,19.0
SMILES,T cruzi repl,JMJD2C inh,p-CIP stab down,PP5 primary,H9c2 protect,CTSL1 counter
Cn1c(-n2c(CCN3C(=O)c4ccccc4C3=O)nc3ccccc3c2=O)nc2ccccc21,x,x,n,x,x,x
O=C(Cc1cccs1)N1CCN(S(=O)(=O)c2cccc([N+](=O)[O-])c2)CC1,n,n,n,n,n,n
COc1ccc(COC(=O)NNC(=O)c2ccccc2Cl)cc1,n,n,n,n,n,52
Cc1ccnc(N/C=C(/NC(=O)c2ccccc2)C(=O)N/N=C\c2ccc(Cl)cc2)n1,n,n,n,n,n,16.6
COc1ccc2c(C(=O)CCl)c[nH]c2c1,n,n,n,n,n,36
COc1ccccc1C(CNC(=O)C1CC(=O)N(Cc2ccc(C)cc2)C1)N1CCCC1 (configuration not stated),n,n,x,n,n,n
O=c1[nH]nc(CNc2ccc(O)cc2)c2ccccc12,n,n,n,n,87,n
COc1cc(CN2CCCCC2)ccc1OCc1ccccc1,82,n,n,n,n,n
O=Cc1c[nH]c2cccc(OCc3ccccc3)c12,x,x,x,x,n,x
CC(C)CN(C(=O)COc1ccc(Br)cc1C=O)C1CCS(=O)(=O)C1 (configuration not stated),n,n,x,n,n,n
Cc1cccc(C)c1NC(=O)CN(C)CC(=O)c1c(N)n(Cc2ccccc2)c(=O)n(C)c1=O,x,n,x,n,n,x
CCOc1ccc(Br)cc1/C=N/O,n,n,n,n,n,n
O=C(CCC(=O)N(CC(=O)NC1CCCC1)c1ccccc1F)Nc1nccs1,n,n,n,n,n,n
Cc1ccsc1CN(C)CC(=O)NCC(=O)Nc1ccc(F)c(F)c1F,x,n,x,x,n,x
CCc1ccc(NC(=O)c2cc(S(=O)(=O)N3CCc4ccccc43)cn2C)cc1,n,n,n,n,n,n
CCOc1ccc2nc(NC(=O)CN3CCC(n4nnc5cc(F)ccc54)CC3)sc2c1,n,n,n,n,69.9,n
Cc1oc2c(c1C(=O)NCc1cccnc1)C(=O)c1ccccc1C2=O,n,n,x,n,x,31.0
COC(=O)c1c(NC(=O)C(=O)NCCCN2CCOCC2)sc2c1CCC2,n,n,n,n,n,23
Cc1ccc(C)n1-c1ccc(C(=O)NN)s1,n,n,n,n,n,21
O=C(NC1CCCC1)C(c1ccc(Cl)cc1)N(Cc1ccc(F)cc1)C(=O)CCl (configuration not stated),n,n,n,n,n,36
COC(=O)c1cc(NC(=O)c2cc(-c3ccccc3Cl)oc2C(F)(F)F)ccc1N1CCOCC1,n,n,n,n,n,n
CC(C)N(Cc1nc(-c2ccccc2)no1)C(=O)CN(C)S(=O)(=O)c1ccc(Br)cc1,n,n,n,n,n,n
COCCCn1c(SCc2cccc(C(F)(F)F)c2)nc2cc(OC)c(OC)cc2c1=N,57.7,n,n,n,n,n
CC[n+]1ccccc1/C=C/c1ccc(N(C)C)cc1,59.4,n,n,x,n,x
CN(CC1CCCN(CCc2cccc(C(F)(F)F)c2)C1)C(=O)c1cc2ccccc2o1 (configuration not stated),65,n,n,x,n,x
SMILES,T cruzi repl,JMJD2C inh,p-CIP stab down,PP5 primary,H9c2 protect,CTSL1 counter
COc1ccc(NC(=O)C2Cc3c(-c4cccc(C(C)=O)c4)ccnc3O2)cn1 (configuration not stated),x,x,x,x,n,x
Cc1ccn2c(NC3CCCC3)c(-c3ccccn3)nc2c1,65,n,n,n,n,n
O=C(Nc1ccc(N2CCN(C(=O)c3ccco3)CC2)c(Cl)c1)c1cc2ccccc2o1,55,n,n,n,n,n
Cc1c(C(c2cccc(Br)c2)c2c(C)n(C)n(-c3ccccc3)c2=O)c(=O)n(-c2ccccc2)n1C,n,n,n,n,n,n
Cn1c(=O)n(C)c2cc(/C=N/NC(N)=S)ccc21,n,n,n,n,n,32.7
CCC(C)n1ncn(-c2ccc(N3CCN(c4ccc(OCC5COC(Cn6cncn6)(c6ccc(Cl)cc6Cl)O5)cc4)CC3)cc2)c1=O (configuration not stated),55,n,n,n,n,n
